Assay results: ChEMBL document CHEMBL5356993, “Novel pyrazolo[3,4-d]pyrimidine derivatives: design, synthesis, anticancer evaluation, VEGFR-2 inhibition, and antiangiogenic activity” (RSC Med Chem, 2023)

Columns and labels:
Type in all cases: functional
Conditions in all cases: read-out: GI
SK-MEL-28 = experiment: Antiproliferative activity against human SK-MEL-28 cells assessed as cell growth inhibition at 10 uM incubated for 48 hrs by SRB assay relative to control
Method in brief: (§1)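 Cells plated in 96-well plates at […] cells/well and preincubated 24 h at 37 °C, 5% CO2. Time-zero plates were TCA-fixed. Compound was diluted in medium with 50 µg/mL gentamicin and cells exposed for 48 h. Adherent cells fixed with 10% final TCA; suspension cells with 16% final TCA. Plates stained with 0.4% SRB in 1% acetic acid, dye solubilized in 10 mM Trizma, absorbance read at 515 nm. Percent growth calculated against time-zero and control.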

IGROV-1 = experiment: Antiproliferative activity against human IGROV-1 cells assessed as cell growth inhibition at 10 uM incubated for 48 hrs by SRB assay relative to control
RPMI-8226 = experiment: Antiproliferative activity against human RPMI-8226 cells assessed as cell growth inhibition at 10 uM incubated for 48 hrs by SRB assay relative to control
Malme-3M = experiment: Antiproliferative activity against human Malme-3M cells assessed as cell growth inhibition at 10 uM incubated for 48 hrs by SRB assay relative to control
SN12C = experiment: Antiproliferative activity against human SN12C cells assessed as cell growth inhibition at 10 uM incubated for 48 hrs by SRB assay relative to control
MCF7 = experiment: Antiproliferative activity against human MCF7 cells assessed as cell growth inhibition at 10 uM incubated for 48 hrs by SRB assay relative to control
HCT-15 = experiment: Antiproliferative activity against human HCT-15 cells assessed as cell growth inhibition at 10 uM incubated for 48 hrs by SRB assay relative to control
NCI-H522 = experiment: Antiproliferative activity against human NCI-H522 cells assessed as cell growth inhibition at 10 uM incubated for 48 hrs by SRB assay relative to control; method in brief: as §1
OVCAR-3 = experiment: Antiproliferative activity against human OVCAR-3 cells assessed as cell growth inhibition at 10 uM incubated for 48 hrs by SRB assay relative to control; method in brief: as §1
SK-MEL-2 = experiment: Antiproliferative activity against human SK-MEL-2 cells assessed as cell growth inhibition at 10 uM incubated for 48 hrs by SRB assay relative to control; method in brief: as §1
NCI-H322M = experiment: Antiproliferative activity against human NCI-H322M cells assessed as cell growth inhibition at 10 uM incubated for 48 hrs by SRB assay relative to control
SK-OV-3 = experiment: Antiproliferative activity against human SK-OV-3 cells assessed as cell growth inhibition at 10 uM incubated for 48 hrs by SRB assay relative to control; method in brief: as §1
MOLT-4 = experiment: Antiproliferative activity against human MOLT-4 cells assessed as cell growth inhibition at 10 uM incubated for 48 hrs by SRB assay relative to control
KM12 = experiment: Antiproliferative activity against human KM12 cells assessed as cell growth inhibition at 10 uM incubated for 48 hrs by SRB assay relative to control; method in brief: as §1
OVCAR-5 = experiment: Antiproliferative activity against human OVCAR-5 cells assessed as cell growth inhibition at 10 uM incubated for 48 hrs by SRB assay relative to control; method in brief: as §1
MDA-MB-468 = experiment: Antiproliferative activity against human MDA-MB-468 cells assessed as cell growth inhibition at 10 uM incubated for 48 hrs by SRB assay relative to control
CAKI-1 = experiment: Antiproliferative activity against human CAKI-1 cells assessed as cell growth inhibition at 10 uM incubated for 48 hrs by SRB assay relative to control
M14 = experiment: Antiproliferative activity against human M14 cells assessed as cell growth inhibition at 10 uM incubated for 48 hrs by SRB assay relative to control; method in brief: as §1
U-251 = experiment: Antiproliferative activity against human U-251 cells assessed as cell growth inhibition at 10 uM incubated for 48 hrs by SRB assay relative to control
Method in brief: (§2)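 Cells pre-incubated 24 h at 37°C, 5% CO2, then exposed to compound (DMSO stock diluted in medium with 50 µg/mL gentamicin) for 48 h. Adherent cells fixed with cold TCA (final 10%, 60 min, 4°C); suspension cells fixed with 16% TCA final. Stained with 0.4% SRB in 1% acetic acid for 10 min, dye solubilized in 10 mM Trizma base, absorbance read at 515 nm. Growth calculated against time-zero and untreated control plates.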

HL-60(TB) = experiment: Antiproliferative activity against human HL-60(TB) cells assessed as cell growth inhibition at 10 uM incubated for 48 hrs by SRB assay relative to control
Method in brief: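 Cells were plated at […] cells/well and preincubated 24 h at 37°C, 5% CO2, with time-zero plates TCA-fixed. Compound was diluted from DMSO stock in medium with 50 µg/mL gentamicin, then exposed for 48 h. Settled suspension cells were fixed with 80% TCA (final 16%), stained with 0.4% SRB and solubilized in 10 mM Trizma, A515. Growth was taken relative to Tz and control.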

RXF 393 = experiment: Antiproliferative activity against human RXF 393 cells assessed as cell growth inhibition at 10 uM incubated for 48 hrs by SRB assay relative to control; method in brief: as §1
SK-MEL-5 = experiment: Antiproliferative activity against human SK-MEL-5 cells assessed as cell growth inhibition at 10 uM incubated for 48 hrs by SRB assay relative to control; method in brief: as §1
TK-10 = experiment: Antiproliferative activity against human TK-10 cells assessed as cell growth inhibition at 10 uM incubated for 48 hrs by SRB assay relative to control; method in brief: as §2
Hs-578T = experiment: Antiproliferative activity against human Hs-578T cells assessed as cell growth inhibition at 10 uM incubated for 48 hrs by SRB assay relative to control; method in brief: as §1
DU-145 = experiment: Antiproliferative activity against human DU-145 cells assessed as cell growth inhibition at 10 uM incubated for 48 hrs by SRB assay relative to control
ACHN = experiment: Antiproliferative activity against human ACHN cells assessed as cell growth inhibition at 10 uM incubated for 48 hrs by SRB assay relative to control
HCC 2998 = experiment: Antiproliferative activity against human HCC 2998 cells assessed as cell growth inhibition at 10 uM incubated for 48 hrs by SRB assay relative to control
BT-549 = experiment: Antiproliferative activity against human BT-549 cells assessed as cell growth inhibition at 10 uM incubated for 48 hrs by SRB assay relative to control
PC-3 = experiment: Antiproliferative activity against human PC-3 cells assessed as cell growth inhibition at 10 uM incubated for 48 hrs by SRB assay relative to control
CCRF-CEM = experiment: Antiproliferative activity against human CCRF-CEM cells assessed as cell growth inhibition at 10 uM incubated for 48 hrs by SRB assay relative to control; method in brief: as §1
SF-295 = experiment: Antiproliferative activity against human SF-295 cells assessed as cell growth inhibition at 10 uM incubated for 48 hrs by SRB assay relative to control; method in brief: as §1
OVCAR-8 = experiment: Antiproliferative activity against human OVCAR-8 cells assessed as cell growth inhibition at 10 uM incubated for 48 hrs by SRB assay relative to control

Cc1nc2c(cnn2-c2ccccc2)c(=O)n1-c1ccc(NC(=O)c2ccc(Cl)cc2)cc1
inhibition of growth at 10 µM (SK-MEL-28): 17.1%
inhibition of growth at 10 µM (IGROV-1): 21.3%
inhibition of growth at 10 µM (RPMI-8226): 52.9%
inhibition of growth at 10 µM (Malme-3M): 33.3%
inhibition of growth at 10 µM (SN12C): 17%
inhibition of growth at 10 µM (MCF7): 46.8%
inhibition of growth at 10 µM (HCT-15): 23.2%
inhibition of growth at 10 µM (NCI-H522): 32.3%
inhibition of growth at 10 µM (OVCAR-3): 17.4%
inhibition of growth at 10 µM (SK-MEL-2): 26.1%
inhibition of growth at 10 µM (NCI-H322M): < 15%
inhibition of growth at 10 µM (SK-OV-3): < 15%
inhibition of growth at 10 µM (MOLT-4): 30.7%
inhibition of growth at 10 µM (KM12): 19.2%
inhibition of growth at 10 µM (OVCAR-5): < 15%
inhibition of growth at 10 µM (MDA-MB-468): 84.3%
inhibition of growth at 10 µM (CAKI-1): 29.7%
inhibition of growth at 10 µM (M14): 24.6%
inhibition of growth at 10 µM (U-251): < 15%
inhibition of growth at 10 µM (HL-60(TB)): 48.1%
inhibition of growth at 10 µM (RXF 393): < 15%
inhibition of growth at 10 µM (SK-MEL-5): 80.3%
inhibition of growth at 10 µM (TK-10): 19.9%
inhibition of growth at 10 µM (Hs-578T): 20.1%
inhibition of growth at 10 µM (DU-145): 17.8%
inhibition of growth at 10 µM (ACHN): 32.6%
inhibition of growth at 10 µM (HCC 2998): 15.8%
inhibition of growth at 10 µM (BT-549): 36%
inhibition of growth at 10 µM (PC-3): 36.7%
inhibition of growth at 10 µM (CCRF-CEM): 25.3%
inhibition of growth at 10 µM (SF-295): 45.9%
inhibition of growth at 10 µM (OVCAR-8): 43.4%

CC(=O)Nc1ccc(-n2c(C)nc3c(cnn3-c3ccccc3)c2=O)cc1
inhibition of growth at 10 µM (SK-MEL-28): < 15%
inhibition of growth at 10 µM (IGROV-1): < 15%
inhibition of growth at 10 µM (RPMI-8226): 47.5%
inhibition of growth at 10 µM (Malme-3M): 22.3%
inhibition of growth at 10 µM (SN12C): 26.1%
inhibition of growth at 10 µM (MCF7): 44.4%
inhibition of growth at 10 µM (HCT-15): 15.1%
inhibition of growth at 10 µM (NCI-H522): 25%
inhibition of growth at 10 µM (OVCAR-3): < 15%
inhibition of growth at 10 µM (SK-MEL-2): 24.3%
inhibition of growth at 10 µM (NCI-H322M): < 15%
inhibition of growth at 10 µM (SK-OV-3): < 15%
inhibition of growth at 10 µM (MOLT-4): 43.6%
inhibition of growth at 10 µM (KM12): < 15%
inhibition of growth at 10 µM (OVCAR-5): < 15%
inhibition of growth at 10 µM (MDA-MB-468): < 15%
inhibition of growth at 10 µM (CAKI-1): 31.1%
inhibition of growth at 10 µM (M14): < 15%
inhibition of growth at 10 µM (U-251): < 15%
inhibition of growth at 10 µM (HL-60(TB)): 28.3%
inhibition of growth at 10 µM (RXF 393): < 15%
inhibition of growth at 10 µM (SK-MEL-5): 77.4%
inhibition of growth at 10 µM (TK-10): 20.4%
inhibition of growth at 10 µM (Hs-578T): < 15%
inhibition of growth at 10 µM (DU-145): 17.8%
inhibition of growth at 10 µM (ACHN): 29.8%
inhibition of growth at 10 µM (HCC 2998): < 15%
inhibition of growth at 10 µM (BT-549): 48%
inhibition of growth at 10 µM (PC-3): 30.3%
inhibition of growth at 10 µM (CCRF-CEM): 30.8%
inhibition of growth at 10 µM (SF-295): 36.5%
inhibition of growth at 10 µM (OVCAR-8): 20%

Cc1nc2c(cnn2-c2ccccc2)c(=O)n1-c1ccc(N2C(=O)C=CC2=O)cc1
inhibition of growth at 10 µM (SK-MEL-28): < 15%
inhibition of growth at 10 µM (IGROV-1): < 15%
inhibition of growth at 10 µM (RPMI-8226): < 15%
inhibition of growth at 10 µM (Malme-3M): < 15%
inhibition of growth at 10 µM (SN12C): < 15%
inhibition of growth at 10 µM (MCF7): < 15%
inhibition of growth at 10 µM (HCT-15): < 15%
inhibition of growth at 10 µM (NCI-H522): < 15%
inhibition of growth at 10 µM (OVCAR-3): < 15%
inhibition of growth at 10 µM (SK-MEL-2): < 15%
inhibition of growth at 10 µM (NCI-H322M): < 15%
inhibition of growth at 10 µM (SK-OV-3): < 15%
inhibition of growth at 10 µM (MOLT-4): < 15%
inhibition of growth at 10 µM (KM12): < 15%
inhibition of growth at 10 µM (OVCAR-5): < 15%
inhibition of growth at 10 µM (MDA-MB-468): 18.6%
inhibition of growth at 10 µM (CAKI-1): < 15%
inhibition of growth at 10 µM (M14): < 15%
inhibition of growth at 10 µM (U-251): < 15%
inhibition of growth at 10 µM (HL-60(TB)): < 15%
inhibition of growth at 10 µM (RXF 393): < 15%
inhibition of growth at 10 µM (SK-MEL-5): < 15%
inhibition of growth at 10 µM (TK-10): < 15%
inhibition of growth at 10 µM (Hs-578T): < 15%
inhibition of growth at 10 µM (DU-145): < 15%
inhibition of growth at 10 µM (ACHN): < 15%
inhibition of growth at 10 µM (HCC 2998): < 15%
inhibition of growth at 10 µM (BT-549): < 15%
inhibition of growth at 10 µM (PC-3): < 15%
inhibition of growth at 10 µM (CCRF-CEM): 32.2%
inhibition of growth at 10 µM (SF-295): < 15%
inhibition of growth at 10 µM (OVCAR-8): < 15%
